For test [1], the system named is 3T3-L1. The test is described as follows: Induction of mouse 3T3L1 cell differentiation assessed as increase in accumulation of intracellular lipid droplet at 25 uM by Oil red O staining. Format: functional, cell-based. In short, it runs like this: (§1)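 Following 8-day differentiation with compound applied from induction (insulin/dexamethasone/IBMX, then insulin maintenance), intracellular lipid droplets visualized by Oil Red O staining and photographed.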

Test [2] has as its system 3T3-L1. The test is described as follows: Induction of adipogenesis in mouse 3T3L1 cells assessed as increase in triglyceride level at 1 uM after 8 days relative to control. Format: functional. In short, it runs like this: (§2)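 Differentiation protocol: confluent 3T3-L1 cells held 2 days, then induced with insulin (2 μg/mL), dexamethasone (1 μM) and IBMX (0.125 mM) in 10% FBS/DMEM, then maintained with insulin. Compound present from induction for 8 days. Cellular triglyceride quantified with an enzymatic kit and compared with untreated control.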

The subject of test [3] is 3T3-L1. Nature of the test: Induction of mouse 3T3L1 cell differentiation assessed as increase in accumulation of intracellular lipid droplet at 1 uM by Oil red O staining. Format: functional, cell-based. In short, it runs like this:
as §1

Test [4] concerns 3T3-L1. The test is described as follows: Induction of aP2 gene expression in mouse 3T3L1 cells assessed as increase in mRNA level at 10 uM by qRT-PCR analysis. Format: functional, cell-based. In short, it runs like this:
(§3)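 3T3-L1 cells grown in DMEM/10% NCS at 37 °C, 5% CO2. Two days post-confluence, differentiation induced with 2 μg/mL insulin, 1 μM dexamethasone and 0.125 mM IBMX in 10% FBS/DMEM, then kept in 10% FBS/DMEM plus 2 μg/mL insulin. Compound added at induction and left 8 days. Cells then harvested for target protein (RIPA lysate, immunoblot) or mRNA (TRIzol RNA, RT-qPCR).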
In general terms: Real-time PCR tracks product formation cycle by cycle.

The test system of test [5] is 3T3-L1. The test is described as follows: Induction of aP2 gene expression in mouse 3T3L1 cells assessed as increase in aP2 protein level at 12.5 uM by Western blot analysis. Format: functional, cell-based. In short, it runs like this:
as §3
(In general: In western blotting, separated proteins are transferred to a membrane and probed.)

The subject of test [6] is 3T3-L1. Nature of the test: Induction of GLUT4 gene expression in mouse 3T3L1 cells assessed as increase in GLUT4 protein level at 6.25 uM by Western blot analysis. The class given is functional, cell-based. In short, it runs like this: as §3
The test system of test [7] is 3T3-L1. The test is described as follows: Induction of GLUT4 gene expression in mouse 3T3L1 cells assessed as increase in mRNA level at 10 uM by qRT-PCR analysis. The class given is functional, cell-based. In short, it runs like this:
as §3

The test system of test [8] is 3T3-L1. The test is described as follows: Induction of adipogenesis in mouse 3T3L1 cells assessed as increase in triglyceride level at 25 uM after 8 days relative to control. The class given is functional. In short, it runs like this:
as §2

The subject of test [9] is 3T3-L1. Nature of the test: Induction of adipogenesis in mouse 3T3L1 cells assessed as increase in triglyceride level at 50 uM after 8 days relative to control. Format: functional. In short, it runs like this:
as §2

Test [10] concerns 3T3-L1. The test is described as follows: Induction of aP2 gene expression in mouse 3T3L1 cells assessed as increase in aP2 protein level at 6.25 uM by Western blot analysis. Format: functional, cell-based. In short, it runs like this: as §3
The subject of test [11] is 3T3-L1. Nature of the test: Induction of GLUT4 gene expression in mouse 3T3L1 cells assessed as increase in GLUT4 protein level at 12.5 uM by Western blot analysis. The class given is functional, cell-based. In short, it runs like this:
as §3

For test [12], the system named is 3T3-L1. Nature of the test: Induction of adipogenesis in mouse 3T3L1 cells assessed as increase in triglyceride level at 12.5 uM after 8 days relative to control. The class given is functional. In short, it runs like this:
as §2

For twelve compounds, Activity results are on record in ChEMBL document CHEMBL1773046, “Isoprenylated flavonoids and adipogenesis-promoting constituents from Morus nigra” (2011).

Calls of active or inactive are those of the source. The rule behind the calls is not given here.

On to `CC(C)=CC[C@]12Oc3cc4c(c(O)c3C(=O)[C@@]1(O)Oc1cc(O)ccc12)C[C@@H](O)C(C)(C)O4`, for which the result in the test on 3T3-L1 [1] was inactive.

Take `CC(C)=CC[C@]12Oc3cc4c(c(O)c3C(=O)[C@@]1(O)Oc1cc(O)ccc12)C[C@@H](C(C)(C)O)O4`: the outcome with 3T3-L1 [1] was inactive.

Take `CC(C)=CC[C@]12Oc3cc4c(c(O)c3C(=O)[C@@]1(O)Oc1cc(O)ccc12)C[C@H](C(C)(C)O)O4`: the result in the test on 3T3-L1 [1] was inactive.

As to `CN(CCOc1ccc(CC2SC(=O)NC2=O)cc1)c1ccccn1` (stereo unspecified) [ROSIGLITAZONE], the Activity in the test on 3T3-L1 [2] is 450.32%. In the test on 3T3-L1 [3], the result was Active.

For `CC(C)=CCC/C(C)=C/CC/C(C)=C/C[C@@]12Oc3cc(O)cc(O)c3C(=O)[C@]1(O)Oc1cc(O)ccc12`, the outcome in the test with 3T3-L1 [1] was inactive.

As to `C=C(C)[C@H]1Cc2c(cc(O)c3c2O[C@]2(CC=C(C)C)c4ccc(O)cc4O[C@]2(O)C3=O)O1`, in the test on 3T3-L1 [1], the result was inactive.

On to `C=CC(C)(C)c1c(O)cc(O)c2c(=O)c(CC=C(C)C)c(-c3ccc(O)cc3O)oc12` [NIGRASIN I], for which the outcome with 3T3-L1 [4], with 3T3-L1 [5], with 3T3-L1 [6], in the test on 3T3-L1 [7], with 3T3-L1 [1] and in the test with 3T3-L1 [10] was Active. Further, in the test with 3T3-L1 [11], the outcome was Active. Further, the Activity was found to be 317.18% with 3T3-L1 [8], 250.63% with 3T3-L1 [9] and 179.84% in the test on 3T3-L1 [12].

For the compound `CC(C)=CCc1c(-c2ccc(O)cc2O)oc2c3c(cc(O)c2c1=O)O[C@H](C)C3(C)C` [NIGRASIN H], the outcome in the test on 3T3-L1 [4], in the test with 3T3-L1 [5], in the test on 3T3-L1 [6], with 3T3-L1 [7], in the test with 3T3-L1 [1] and in the test on 3T3-L1 [10] was Active. Further, the result in the test on 3T3-L1 [11] was Active. Also, the Activity is 143.94% in the test on 3T3-L1 [8], 203.39% in the test with 3T3-L1 [9] and 102.16% in the test with 3T3-L1 [12].

`CC(C)=CC[C@]12Oc3cc4c(c(O)c3C(=O)[C@@]1(O)Oc1cc(O)ccc12)C[C@H](O)C(C)(C)O4`: the result in the test on 3T3-L1 [1] was inactive.

Consider `C=C(C)C(O)CC/C(C)=C/CC/C(C)=C/C[C@@]12Oc3cc(O)cc(O)c3C(=O)[C@]1(O)Oc1cc(O)ccc12` (stereo partly specified), for which the result in the test on 3T3-L1 [1] was inactive.

In the case of `C=C(C)[C@@H]1Cc2c(cc(O)c3c2O[C@]2(CC=C(C)C)c4ccc(O)cc4O[C@]2(O)C3=O)O1`, the outcome in the test on 3T3-L1 [1] was inactive.

Take `CC(C)=CCc1c(O)cc2oc(-c3ccc(O)cc3O)c(CC=C(C)C)c(=O)c2c1O`: the outcome in the test with 3T3-L1 [1] was inactive.
